In ChEMBL document CHEMBL5325511, “Discovery of N-(4-(Aminomethyl)phenyl)-5-methylpyrimidin-2-amine Derivatives as Potent and Selective JAK2 Inhibitors” (ACS Med Chem Lett, 2023):

Legend:
[1] = biological target: T1, Receptor-type tyrosine-protein kinase FLT3 (Homo sapiens, UniProt P36888); experiment: Inhibition of FLT3 in human MOLM-13 cells; format: cell-based
T1 sequence (P36888 whole entry): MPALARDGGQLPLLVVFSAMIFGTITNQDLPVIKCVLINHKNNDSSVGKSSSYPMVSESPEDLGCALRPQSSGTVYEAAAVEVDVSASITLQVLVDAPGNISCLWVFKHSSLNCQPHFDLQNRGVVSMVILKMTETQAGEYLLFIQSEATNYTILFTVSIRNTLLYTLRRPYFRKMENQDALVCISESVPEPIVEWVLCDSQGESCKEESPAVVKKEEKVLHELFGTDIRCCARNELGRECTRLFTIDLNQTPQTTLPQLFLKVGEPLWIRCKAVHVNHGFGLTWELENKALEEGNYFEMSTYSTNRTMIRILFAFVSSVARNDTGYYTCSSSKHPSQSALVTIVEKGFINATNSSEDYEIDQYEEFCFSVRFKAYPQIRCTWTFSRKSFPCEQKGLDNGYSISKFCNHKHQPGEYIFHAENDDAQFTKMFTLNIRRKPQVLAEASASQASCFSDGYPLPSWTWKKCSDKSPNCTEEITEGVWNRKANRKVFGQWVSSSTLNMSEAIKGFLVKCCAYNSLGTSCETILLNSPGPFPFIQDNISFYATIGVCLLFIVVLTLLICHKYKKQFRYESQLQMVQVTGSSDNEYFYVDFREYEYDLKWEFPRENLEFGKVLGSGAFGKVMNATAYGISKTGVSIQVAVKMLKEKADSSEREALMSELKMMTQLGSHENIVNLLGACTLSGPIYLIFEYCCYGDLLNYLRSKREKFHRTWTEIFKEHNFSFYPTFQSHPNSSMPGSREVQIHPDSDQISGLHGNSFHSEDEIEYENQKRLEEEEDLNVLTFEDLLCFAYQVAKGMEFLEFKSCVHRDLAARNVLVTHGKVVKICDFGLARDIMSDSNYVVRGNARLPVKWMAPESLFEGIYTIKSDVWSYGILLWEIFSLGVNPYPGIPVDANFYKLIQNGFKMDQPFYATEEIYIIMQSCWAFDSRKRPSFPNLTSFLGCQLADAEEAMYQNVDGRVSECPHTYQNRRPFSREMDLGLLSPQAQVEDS
How it was run: (§1)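 Cell proliferation assay. IC50 is the concentration that inhibits proliferation by 50%, taken from dose–response curves. Mean ± SEM of at least three independent experiments.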

[2] = biological target: Tyrosine-protein kinase JAK2 (Mus musculus, UniProt Q62120, V617F); experiment: Inhibition of JAK2 V617F mutant in mouse BaF3 cells; format: cell-based; how it was run: as §1
Sequence of Tyrosine-protein kinase JAK2 (Mus musculus, UniProt Q62120, V617F) (Q62120 as listed by the source V617F): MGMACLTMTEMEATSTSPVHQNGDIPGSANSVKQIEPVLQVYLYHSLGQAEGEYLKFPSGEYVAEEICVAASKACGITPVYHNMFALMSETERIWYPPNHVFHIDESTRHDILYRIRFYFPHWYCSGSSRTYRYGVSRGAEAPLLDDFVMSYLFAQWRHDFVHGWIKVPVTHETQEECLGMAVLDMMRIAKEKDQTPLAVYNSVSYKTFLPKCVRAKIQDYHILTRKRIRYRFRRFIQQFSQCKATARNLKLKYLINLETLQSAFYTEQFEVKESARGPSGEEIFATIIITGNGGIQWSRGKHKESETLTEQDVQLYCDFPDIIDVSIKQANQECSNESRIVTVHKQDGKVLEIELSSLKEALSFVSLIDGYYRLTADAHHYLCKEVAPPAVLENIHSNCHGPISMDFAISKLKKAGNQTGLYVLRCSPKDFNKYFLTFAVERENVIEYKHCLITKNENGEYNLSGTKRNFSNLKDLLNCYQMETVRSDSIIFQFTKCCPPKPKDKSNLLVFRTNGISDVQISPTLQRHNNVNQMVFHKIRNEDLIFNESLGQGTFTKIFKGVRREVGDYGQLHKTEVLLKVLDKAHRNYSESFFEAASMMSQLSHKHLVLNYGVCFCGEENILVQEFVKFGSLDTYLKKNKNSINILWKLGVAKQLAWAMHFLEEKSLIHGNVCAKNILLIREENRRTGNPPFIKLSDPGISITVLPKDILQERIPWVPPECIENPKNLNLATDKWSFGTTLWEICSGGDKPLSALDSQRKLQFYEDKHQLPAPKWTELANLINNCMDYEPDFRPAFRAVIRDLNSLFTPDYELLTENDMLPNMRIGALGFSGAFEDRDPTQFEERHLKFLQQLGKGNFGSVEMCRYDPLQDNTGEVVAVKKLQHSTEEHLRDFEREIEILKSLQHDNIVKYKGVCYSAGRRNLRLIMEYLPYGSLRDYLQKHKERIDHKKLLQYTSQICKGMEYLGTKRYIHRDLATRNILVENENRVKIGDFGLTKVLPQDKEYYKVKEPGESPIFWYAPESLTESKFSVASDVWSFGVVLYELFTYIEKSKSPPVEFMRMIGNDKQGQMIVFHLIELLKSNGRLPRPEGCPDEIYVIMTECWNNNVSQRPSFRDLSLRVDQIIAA

[3] = biological target: T2, Tyrosine-protein kinase JAK2 (Homo sapiens, UniProt O60674); experiment: Inhibition of human JAK2 JH1 expressed in baculovirus infected Sf9 cells assessed as residual activity at 100 nM relative to control
T2 sequence (O60674 whole entry): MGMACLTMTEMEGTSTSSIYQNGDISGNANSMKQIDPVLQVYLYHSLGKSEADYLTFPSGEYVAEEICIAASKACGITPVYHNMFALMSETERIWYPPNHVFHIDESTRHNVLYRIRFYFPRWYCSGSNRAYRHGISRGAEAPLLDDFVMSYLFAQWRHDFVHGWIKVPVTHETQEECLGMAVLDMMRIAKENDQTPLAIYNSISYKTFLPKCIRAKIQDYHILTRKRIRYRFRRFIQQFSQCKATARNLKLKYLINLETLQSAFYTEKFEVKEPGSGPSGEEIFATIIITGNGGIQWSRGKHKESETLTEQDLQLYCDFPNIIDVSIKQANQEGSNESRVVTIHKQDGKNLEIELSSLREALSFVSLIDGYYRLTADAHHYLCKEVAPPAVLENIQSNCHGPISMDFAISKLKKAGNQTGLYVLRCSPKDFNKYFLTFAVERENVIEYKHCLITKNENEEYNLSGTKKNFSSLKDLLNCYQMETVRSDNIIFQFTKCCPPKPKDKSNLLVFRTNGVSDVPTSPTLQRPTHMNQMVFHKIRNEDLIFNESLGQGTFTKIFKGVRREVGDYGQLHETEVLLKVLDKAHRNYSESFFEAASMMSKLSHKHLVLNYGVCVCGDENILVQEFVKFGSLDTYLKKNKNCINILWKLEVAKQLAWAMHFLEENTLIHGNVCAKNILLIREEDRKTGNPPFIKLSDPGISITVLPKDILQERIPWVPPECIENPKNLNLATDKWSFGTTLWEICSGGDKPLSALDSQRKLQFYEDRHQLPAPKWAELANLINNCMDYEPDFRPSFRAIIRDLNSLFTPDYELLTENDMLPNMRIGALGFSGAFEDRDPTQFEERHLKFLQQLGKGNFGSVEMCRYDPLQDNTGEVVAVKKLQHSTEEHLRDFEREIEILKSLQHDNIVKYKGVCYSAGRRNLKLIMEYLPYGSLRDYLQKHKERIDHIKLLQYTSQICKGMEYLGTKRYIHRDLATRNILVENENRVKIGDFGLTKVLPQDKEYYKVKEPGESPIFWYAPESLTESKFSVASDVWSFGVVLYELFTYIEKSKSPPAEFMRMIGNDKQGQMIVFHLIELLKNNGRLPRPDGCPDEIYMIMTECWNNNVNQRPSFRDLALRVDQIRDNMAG

[4] = Metabolic stability in human liver microsomes assessed as half life; format: ADME, Microsome
[5] = biological target: Tyrosine-protein kinase JAK2 (Homo sapiens, UniProt O60674, V617F); experiment: Inhibition of JAK2 V617F mutant in human SET2 cells; format: cell-based; how it was run: as §1
Sequence of Tyrosine-protein kinase JAK2 (Homo sapiens, UniProt O60674, V617F) (O60674 whole entry V617F): as the sequence (O60674 whole entry) above, with V617F counted along it

[6] = biological target: T1, Receptor-type tyrosine-protein kinase FLT3; experiment: Inhibition of FLT3 (unknown origin) in presence of Mg/ATP mixture by [gamma p33]-ATP based radiometric assay
How it was run: (§2)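 IC50 values determined by Eurofins Discovery.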

[7] = Selectivity ratio of IC50 for FLT3 (unknown origin) to IC50 for JAK2 (unknown origin)
[8] = Selectivity ratio of IC50 for JAK3 (unknown origin) to IC50 for JAK2 (unknown origin)
[9] = biological target: T2, Tyrosine-protein kinase JAK2; experiment: Inhibition of JAK2 (unknown origin) in presence of Mg/ATP mixture by [gamma p33]-ATP based radiometric assay; how it was run: as §2
[10] = biological target: Tyrosine-protein kinase JAK1 (Homo sapiens, UniProt P23458); experiment: Inhibition of JAK1 (unknown origin) in presence of Mg/ATP mixture by [gamma p33]-ATP based radiometric assay; how it was run: as §2
Sequence of Tyrosine-protein kinase JAK1 (P23458 whole entry): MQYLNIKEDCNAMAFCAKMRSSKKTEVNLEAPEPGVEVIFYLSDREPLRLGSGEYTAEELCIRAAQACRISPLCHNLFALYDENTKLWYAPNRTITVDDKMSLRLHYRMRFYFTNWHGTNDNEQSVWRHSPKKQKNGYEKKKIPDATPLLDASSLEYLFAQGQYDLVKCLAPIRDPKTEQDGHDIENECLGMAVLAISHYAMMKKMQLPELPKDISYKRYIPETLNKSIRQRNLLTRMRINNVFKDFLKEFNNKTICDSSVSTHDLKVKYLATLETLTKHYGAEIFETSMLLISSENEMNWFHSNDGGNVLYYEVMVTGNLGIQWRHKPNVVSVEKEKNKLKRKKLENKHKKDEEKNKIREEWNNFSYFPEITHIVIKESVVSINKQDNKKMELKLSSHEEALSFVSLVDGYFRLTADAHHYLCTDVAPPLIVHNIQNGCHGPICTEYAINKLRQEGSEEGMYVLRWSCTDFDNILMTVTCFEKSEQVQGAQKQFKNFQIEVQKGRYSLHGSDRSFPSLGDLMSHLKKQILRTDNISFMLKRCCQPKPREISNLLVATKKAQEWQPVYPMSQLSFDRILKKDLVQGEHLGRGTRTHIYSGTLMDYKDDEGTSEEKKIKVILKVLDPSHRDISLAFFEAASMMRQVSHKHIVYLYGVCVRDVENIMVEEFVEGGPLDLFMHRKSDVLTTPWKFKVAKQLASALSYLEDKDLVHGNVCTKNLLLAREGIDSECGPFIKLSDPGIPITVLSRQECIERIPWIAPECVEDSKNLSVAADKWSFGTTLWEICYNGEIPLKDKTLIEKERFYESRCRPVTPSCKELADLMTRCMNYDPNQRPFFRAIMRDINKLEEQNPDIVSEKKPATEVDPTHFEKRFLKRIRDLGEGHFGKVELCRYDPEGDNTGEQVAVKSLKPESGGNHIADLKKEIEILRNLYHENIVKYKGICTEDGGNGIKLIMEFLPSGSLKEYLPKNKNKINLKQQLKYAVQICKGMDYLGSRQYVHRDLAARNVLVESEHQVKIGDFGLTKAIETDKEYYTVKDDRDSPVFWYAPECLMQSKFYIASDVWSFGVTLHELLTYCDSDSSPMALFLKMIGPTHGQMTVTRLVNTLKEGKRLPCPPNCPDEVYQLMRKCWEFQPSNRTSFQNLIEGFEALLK

[11] = Selectivity ratio of IC50 for TYK2 (unknown origin) to IC50 for JAK2 (unknown origin)
[12] = biological target: T3, Tyrosine-protein kinase JAK3 (Homo sapiens, UniProt P52333); experiment: Inhibition of JAK3 (unknown origin) in presence of Mg/ATP mixture by [gamma p33]-ATP based radiometric assay
T3 sequence (P52333 whole entry): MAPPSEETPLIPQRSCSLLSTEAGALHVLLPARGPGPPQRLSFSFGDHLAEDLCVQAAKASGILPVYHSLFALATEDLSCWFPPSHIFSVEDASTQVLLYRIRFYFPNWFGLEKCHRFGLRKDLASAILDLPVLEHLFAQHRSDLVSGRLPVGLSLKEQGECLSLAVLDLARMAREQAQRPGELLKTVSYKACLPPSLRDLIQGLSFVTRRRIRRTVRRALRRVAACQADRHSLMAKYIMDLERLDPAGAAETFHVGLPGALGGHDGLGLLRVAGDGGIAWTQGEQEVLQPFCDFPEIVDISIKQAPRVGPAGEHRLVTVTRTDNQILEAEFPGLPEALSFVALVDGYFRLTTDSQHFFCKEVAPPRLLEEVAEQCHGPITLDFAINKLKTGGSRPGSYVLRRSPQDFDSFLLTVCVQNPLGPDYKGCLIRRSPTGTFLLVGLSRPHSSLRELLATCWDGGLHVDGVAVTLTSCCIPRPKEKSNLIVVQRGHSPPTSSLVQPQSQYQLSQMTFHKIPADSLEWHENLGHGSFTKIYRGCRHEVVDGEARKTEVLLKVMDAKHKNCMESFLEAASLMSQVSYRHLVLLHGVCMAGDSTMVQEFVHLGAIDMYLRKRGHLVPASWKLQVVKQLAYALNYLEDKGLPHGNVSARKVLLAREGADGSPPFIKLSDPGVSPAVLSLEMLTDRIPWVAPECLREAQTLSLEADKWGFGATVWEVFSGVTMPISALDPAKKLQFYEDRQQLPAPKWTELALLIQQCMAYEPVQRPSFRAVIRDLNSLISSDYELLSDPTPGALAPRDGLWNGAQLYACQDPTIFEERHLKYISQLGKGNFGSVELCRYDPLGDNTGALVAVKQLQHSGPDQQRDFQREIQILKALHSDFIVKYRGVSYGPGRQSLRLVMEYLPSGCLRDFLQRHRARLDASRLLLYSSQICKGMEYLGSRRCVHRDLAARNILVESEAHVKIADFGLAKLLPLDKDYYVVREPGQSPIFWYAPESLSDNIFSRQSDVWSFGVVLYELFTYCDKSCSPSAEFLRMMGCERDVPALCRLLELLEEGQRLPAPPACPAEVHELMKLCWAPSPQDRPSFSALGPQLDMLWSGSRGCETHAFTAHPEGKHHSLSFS

[13] = biological target: Non-receptor tyrosine-protein kinase TYK2 (Homo sapiens, UniProt P29597); experiment: Inhibition of TYK2 (unknown origin) in presence of Mg/ATP mixture by [gamma p33]-ATP based radiometric assay
Sequence of Non-receptor tyrosine-protein kinase TYK2 (P29597 whole entry): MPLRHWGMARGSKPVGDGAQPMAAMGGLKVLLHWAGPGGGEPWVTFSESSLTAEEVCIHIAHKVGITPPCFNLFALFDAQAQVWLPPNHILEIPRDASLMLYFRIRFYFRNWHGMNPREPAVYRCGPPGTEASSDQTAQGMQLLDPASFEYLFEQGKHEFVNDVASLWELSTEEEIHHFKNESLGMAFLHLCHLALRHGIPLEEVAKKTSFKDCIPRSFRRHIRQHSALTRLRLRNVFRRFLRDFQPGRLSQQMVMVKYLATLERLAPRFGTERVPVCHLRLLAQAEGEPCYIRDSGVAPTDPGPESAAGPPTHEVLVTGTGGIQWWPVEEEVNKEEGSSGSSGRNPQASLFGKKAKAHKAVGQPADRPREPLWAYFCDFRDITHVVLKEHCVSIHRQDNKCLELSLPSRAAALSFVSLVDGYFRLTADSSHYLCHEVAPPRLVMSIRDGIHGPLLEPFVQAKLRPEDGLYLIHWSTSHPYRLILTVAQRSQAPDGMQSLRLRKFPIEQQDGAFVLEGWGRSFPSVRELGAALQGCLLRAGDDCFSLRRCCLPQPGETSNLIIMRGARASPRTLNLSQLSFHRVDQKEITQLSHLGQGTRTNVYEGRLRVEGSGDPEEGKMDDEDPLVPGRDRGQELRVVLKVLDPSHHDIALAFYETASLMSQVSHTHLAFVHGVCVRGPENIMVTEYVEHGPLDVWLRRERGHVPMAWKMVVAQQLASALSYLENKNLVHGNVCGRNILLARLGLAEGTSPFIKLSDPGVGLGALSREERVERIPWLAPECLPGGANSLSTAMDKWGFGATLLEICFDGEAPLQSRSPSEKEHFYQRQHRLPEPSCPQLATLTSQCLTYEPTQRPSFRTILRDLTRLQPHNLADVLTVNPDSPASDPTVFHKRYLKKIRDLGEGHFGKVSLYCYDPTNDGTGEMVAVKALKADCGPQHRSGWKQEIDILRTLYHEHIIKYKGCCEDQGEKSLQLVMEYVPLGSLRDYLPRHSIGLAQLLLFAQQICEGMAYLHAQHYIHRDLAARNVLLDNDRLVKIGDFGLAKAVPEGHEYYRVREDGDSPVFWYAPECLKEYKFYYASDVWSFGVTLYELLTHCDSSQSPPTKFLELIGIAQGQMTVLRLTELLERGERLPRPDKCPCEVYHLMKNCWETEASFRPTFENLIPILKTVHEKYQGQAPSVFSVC

[14] = Cmax in Sprague-Dawley rat at 5 mg/kg, po measured upto 24 hrs by LC-MS/MS analysis; format: ADME, organism-based; design: dose 5 mg/kg, time < 24 hrs, route po; conditions: in vivo, 24 h
How it was run: (§3)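 Sprague–Dawley rats, n = 5, dosed at 5 mg/kg as a solution in 2% ethanol and 1% Tween 80, pH 5.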

[15] = Half life in Sprague-Dawley rat at 5 mg/kg, po measured upto 24 hrs by LC-MS/MS analysis; format: ADME, organism-based; conditions: in vivo, po, 5 mg/kg, 24 h; how it was run: as §3
[16] = AUC(0 to t) in Sprague-Dawley rat at 5 mg/kg, po measured upto 24 hrs by LC-MS/MS analysis; format: ADME, organism-based; design: time < 24 hrs, dose 5 mg/kg, route po; conditions: in vivo; how it was run: as §3
[17] = Clearance in Sprague-Dawley rat at 5 mg/kg, po measured upto 24 hrs by LC-MS/MS analysis; format: ADME, organism-based; conditions: in vivo; how it was run: as §3
[18] = Oral bioavailability in Sprague-Dawley rat at 5 mg/kg measured upto 24 hrs by LC-MS/MS analysis; format: ADME, organism-based; conditions: in vivo
How it was run: (§4)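 Sprague–Dawley rats, n = 5 per group, dosed at 5 mg/kg as a solution in 2% ethanol and 1% Tween 80, pH 5.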

[19] = Tmax in Sprague-Dawley rat at 5 mg/kg, po measured upto 24 hrs by LC-MS/MS analysis; format: ADME, organism-based; conditions: in vivo, po, 5 mg/kg, 24 h; how it was run: as §4

SMILES | IC50 [1] [nM] | IC50 [2] [nM] | Activity [3] [%] | half-life [4] [h] | IC50 [5] [nM] | IC50 [6] [nM] | Ratio IC50 [7] | Ratio IC50 [8] | IC50 [9] [nM] | IC50 [10] [nM] | Ratio IC50 [11] | IC50 [12] [nM] | IC50 [13] [nM] | Cmax [14] [ng/mL] | t1/2 [15] [h] | AUCt [16] [ng·h/mL] | CL [17] [mL/min/kg] | bioavailability [18] [%] | Tmax [19] [h]
Cc1cnc(Nc2ccc(CCNC(=O)/C=C/CN(C)C)cc2)nc1-c1cnn(C(C)C)c1 | > 10000 | 1140 | 64 | 0.902 | 2190 | – | – | – | – | – | – | – | – | – | – | – | – | – | –
Cc1cnc(Nc2ccc(CCNC(=O)CCCN(C)C)cc2)nc1-c1cnn(C(C)C)c1 | > 10000 | 3310 | 77 | 1 | 5230 | – | – | – | – | – | – | – | – | – | – | – | – | – | –
Cc1cnc(Nc2ccc(CCNC(=O)CCl)cc2)nc1-c1cnn(C(C)C)c1 | 1680 | 372 | 48 | 0.493 | 1550 | – | – | – | – | – | – | – | – | – | – | – | – | – | –
C=CC(=O)NCc1ccc(Nc2ncc(C)c(-c3cnn(C(C)C)c3)n2)cc1 | 1760 | 129 | 13 | 1.79 | 245 | 320 | 40 | 41.6 | 8 | 106 | 9.6 | 208 | 77 | – | – | – | – | – | –
Cc1cnc(Nc2ccc(CCNC(=O)CCCl)cc2)nc1-c1cnn(C(C)C)c1 | > 10000 | 2200 | 67 | 0.672 | 5620 | – | – | – | – | – | – | – | – | – | – | – | – | – | –
CCCCS(=O)(=O)NCc1ccc(Nc2ncc(C)c(-c3cnn(C(C)C)c3)n2)cc1 | 1670 | 182 | 15 | 1.64 | 421 | – | – | – | – | – | – | – | – | – | – | – | – | – | –
Cc1cnc(Nc2ccc(CNC(=O)CCCN(C)C)cc2)nc1-c1cnn(C(C)C)c1 | 5840 | 870 | 55 | 1.27 | 1960 | – | – | – | – | – | – | – | – | – | – | – | – | – | –
Cc1cnc(Nc2ccc(CNC(=O)CCCl)cc2)nc1-c1cnn(C(C)C)c1 | 5560 | 385 | 45 | 0.742 | 985 | – | – | – | – | – | – | – | – | – | – | – | – | – | –
C=CS(=O)(=O)NCCc1ccc(Nc2ncc(C)c(-c3cnn(C(C)C)c3)n2)cc1 | 1800 | 169 | 30 | 1.48 | 761 | – | – | – | – | – | – | – | – | – | – | – | – | – | –

These reach a lower IC50 [1]. Values come first.

IC50 [1] [nM] | IC50 [2] [nM] | Activity [3] [%] | half-life [4] [h] | IC50 [5] [nM] | IC50 [6] [nM] | Ratio IC50 [7] | Ratio IC50 [8] | IC50 [9] [nM] | IC50 [10] [nM] | Ratio IC50 [11] | IC50 [12] [nM] | IC50 [13] [nM] | Cmax [14] [ng/mL] | t1/2 [15] [h] | AUCt [16] [ng·h/mL] | CL [17] [mL/min/kg] | bioavailability [18] [%] | Tmax [19] [h] | SMILES
961 | 98.1 | 6 | 0.72 | 150 | 206 | 68.7 | 55.3 | 3 | 73 | 10 | 166 | 33 | – | – | – | – | – | – | Cc1cnc(Nc2ccc(CNC(=O)CCl)cc2)nc1-c1cnn(C(C)C)c1
882 | 178 | 34 | 0.57 | 279 | – | – | – | – | – | – | – | – | – | – | – | – | – | – | Cc1cnc(Nc2ccc(CCNC(=O)/C=C/C(=O)c3ccccc3)cc2)nc1-c1cnn(C(C)C)c1
826 | 265 | 35 | 1.09 | 880 | – | – | – | – | – | – | – | – | – | – | – | – | – | – | Cc1cnc(Nc2ccc(CNC(=O)/C=C/CN(C)C)cc2)nc1-c1cnn(C(C)C)c1
1280 | 72 | 9 | > 2 | 205 | 311 | 77.7 | 39 | 4 | 87 | 15.5 | 156 | 62 | – | – | – | – | – | – | Cc1cnc(Nc2ccc(CNC(=O)C3CC3)cc2)nc1-c1cnn(C(C)C)c1
1250 | 53.3 | 1 | > 2 | 109 | 297 | 59.4 | 53 | 5 | 178 | 40.8 | 265 | 204 | 89.3 | 3.5 | 2011.6 | 355 | 40.5 | 1.6 | Cc1cnc(Nc2ccc(CNS(=O)(=O)C3CC3)cc2)nc1-c1cnn(C(C)C)c1
756 | 87.5 | 5 | 0.913 | 563 | 108 | 15.4 | 7.7 | 7 | 43 | 6.1 | 54 | 43 | – | – | – | – | – | – | Cc1cnc(Nc2ccc(CNC(=O)/C=C/C(=O)c3ccccc3)cc2)nc1-c1cnn(C(C)C)c1
885 | 101 | 10 | > 2 | 108 | – | – | – | – | – | – | – | – | – | – | – | – | – | – | CCCS(=O)(=O)NCc1ccc(Nc2ncc(C)c(-c3cnn(C(C)C)c3)n2)cc1
